Results on 17 molecules are retold here after ChEMBL document CHEMBL1145792, “Structure-activity relationships for 4-nitrobenzyl carbamates of 5-aminobenz[e]indoline minor groove alkylating agents as prodrugs for GDEPT in conjunction with E. coli nitroreductase” (J Med Chem, 2003).

Data set [1] can be described thus: Partition coefficient (logP). It is filed as physicochemical. Particulars: octanol/water. The procedure, abridged:
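logP was calculated with prediction software, not measured.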

Data set [2] has as its system Ovarian cancer cell line. Kind of data set: Ratio of cytotoxicity in a non-NTR-expressing SKOV compared to that in NTR-expressing SKOV. It is filed as functional, Homo sapiens. The procedure, abridged: (§1)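 Parental and stably NTR-transfected partner lines (V79puro/V79-NTRpuro, EMT6/EMT6-NTRpuro, WiDr/WiDr-NTRneo, SKOV3/SKOV-NTRneo) tested in parallel. Aerobic sulforhodamine B growth inhibition after an 18 h exposure, read 4–5 days later. Ratio is the NTR-ve IC50 over the NTR+ve IC50, calculated within each experiment.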

Data set [3] relates to Mammary carcinoma cell line. Kind of data set: Cytotoxicity in non-NTR-expressing mouse mammary carcinoma cell line (EMT6). It is filed as functional, cell-based.
Data set [4] concerns V79. Kind of data set: Cytotoxicity in non-NTR-expressing Chinese hamster fibroblast (V79). It is filed as functional, cell-based. Particulars: Cricetulus griseus.
The test system of data set [5] is Ovarian cancer cell line. Kind of data set: Cytotoxicity in non-NTR-expressing human ovarian carcinoma cell line (SKOV). In kind it is functional, cell-based.
Data set [6] relates to V79. Kind of data set: Ratio of cytotoxicity activity in a non-NTR-expressing V79 compared to that in NTR-expressing V79. It is filed as functional. The procedure, abridged: as §1
The test system of data set [7] is Mammary carcinoma cell line. Kind of data set: Ratio of cytotoxicity in non-NTR-expressing EMT6 compared to that in NTR-expressing EMT6. In kind it is functional, Mus musculus. The procedure, abridged: as §1
Data set [8] concerns WiDr. Kind of data set: Ratio of cytotoxicity in a non-NTR-expressing WiDr compared to that in NTR-expressing WiDr. It is filed as functional, Homo sapiens. The procedure, abridged: as §1
A short description of data set [9]: LogD value was determined. In kind it is physicochemical. Particulars: octanol/water.
In data set [10] the test system is WiDr. Kind of data set: Cytotoxicity in non-NTR-expressing human colon carcinoma cell line (WiDr). In kind it is functional, cell-based.

In the case of `COc1cc2cc(C(=O)N3CC(CCl)c4c3cc(NC(=O)OCc3ccc([N+](=O)[O-])cc3OCCCN(C)C)c3ccccc43)[nH]c2c(OC)c1OC` (stereo not drawn), the log partition coefficient (logP) in [1] (read-out: logP) was 4.95. In addition, the Ratio with Ovarian cancer cell line [2] is given as 3.6; with V79 [6] it was 1.45; in data set [7], 3.4; in the data set on WiDr [8], 3.8. The IC50 is 74 nM in [3], 45 nM in the data set with V79 [4], 189 nM with Ovarian cancer cell line [5] and 269 nM in the data set with WiDr [10]. Further, in data set [9], the logD was found to be 2.74.

Consider `COc1cc2cc(C(=O)N3CC(CCl)c4c3cc(NC(=O)OCc3ccc([N+](=O)[O-])cc3OCC(O)CO)c3ccccc43)[nH]c2c(OC)c1OC` (stereo not drawn), for which the logP in data set [1] (read-out: logP) stood at 3.38. For the same molecule, the Ratio in the data set on Ovarian cancer cell line [2] was 40; in the data set with V79 [6], 1.75; in data set [7], 13; in the data set with WiDr [8], 25. Besides, the IC50 in data set [3] stood at 44 nM; in the data set on V79 [4], 42 nM; in the data set with Ovarian cancer cell line [5], 114 nM; in the data set with WiDr [10], 129 nM.

Consider `CNc1cc2c(c3ccccc13)C(CCl)CN2C(=O)c1cc2cc(OC)c(OC)c(OC)c2[nH]1` (stereo not drawn), for which the logP in data set [1] (read-out: logP) came to 2.87. Besides, the Ratio in the data set with Ovarian cancer cell line [2] came to 0.7; in the data set on V79 [6] it was 1.2; in data set [7], 0.74; in the data set with WiDr [8] it was 1.1. For the same molecule, the IC50 stood at 0.11 nM in [3], 0.08 nM with V79 [4], 0.2 nM in the data set with Ovarian cancer cell line [5] and 0.2 nM with WiDr [10].

On to `COc1cc2cc(C(=O)N3CC(CCl)c4c3cc(N(C)C(=O)OCc3ccc([N+](=O)[O-])cc3)c3ccccc43)[nH]c2c(OC)c1OC` (stereo not drawn), for which the logP in data set [1] (read-out: logP) came out at 3.98. Moreover, the Ratio in the data set on Ovarian cancer cell line [2] was determined as 10; in the data set with V79 [6], 8.4; in data set [7], 27; in the data set with WiDr [8], 15. Further, the IC50 in [3] worked out at 48 nM; with V79 [4] it was 48 nM; with Ovarian cancer cell line [5], 152 nM; with WiDr [10], 101 nM.

For the molecule `COc1cc([N+](=O)[O-])ccc1COC(=O)Nc1ccc(COC(=O)Nc2cc3c(c4ccccc24)C(CCl)CN3C(=O)c2cc3cc(OC)c(OC)c(OC)c3[nH]2)cc1` (stereo not drawn), in data set [1] (read-out: logP), the logP came to 6.09. The Ratio in the data set on Ovarian cancer cell line [2] is on record as 0.7; in the data set with V79 [6], 1.03; in data set [7] it was 1.8; in the data set on WiDr [8], 1.8. Moreover, the IC50 in data set [3] was 63 nM; in the data set with V79 [4] it was 54 nM; with Ovarian cancer cell line [5], 223 nM; in the data set with WiDr [10] it was 295 nM.

`COc1cc2cc(C(=O)N3CC(CCl)c4c3cc(NC(=O)OC(C)c3ccc([N+](=O)[O-])cc3)c3ccccc43)[nH]c2c(OC)c1OC` (stereo not drawn): in [1] (read-out: logP), the logP is 4.9. Further, the Ratio with Ovarian cancer cell line [2] is given as 5.65; in the data set on V79 [6], 1.67; in data set [7], 11; in the data set with WiDr [8], 6.6. The IC50 in [3] was 79 nM; with V79 [4] it was 62 nM; in the data set with Ovarian cancer cell line [5] it was 158 nM; in the data set with WiDr [10], 154 nM.

As to `CN(C)CCOc1ccc2[nH]c(C(=O)N3CC(CCl)c4c3cc(NC(=O)OCc3ccc([N+](=O)[O-])cc3)c3ccccc43)cc2c1` (stereo not drawn), the logP in [1] (read-out: logP) came to 4.94. Further, the Ratio in the data set on Ovarian cancer cell line [2] came out at 41; with V79 [6], 4.3; in data set [7], 31; with WiDr [8], 20. Also, the half-inhibitory concentration (IC50) in data set [3] turned out to be 208 nM; in the data set with V79 [4], 157 nM; in the data set with Ovarian cancer cell line [5], 770 nM; in the data set with WiDr [10] it was 403 nM. In addition, the logD in data set [9] was 3.24.

Take `COc1cc([N+](=O)[O-])ccc1COC(=O)Nc1cc2c(c3ccccc13)C(CCl)CN2C(=O)c1cc2cc(OC)c(OC)c(OC)c2[nH]1` (stereo not drawn): the logP in data set [1] (read-out: logP) came out at 4.77. The Ratio came to 17 with Ovarian cancer cell line [2], 6 in the data set with V79 [6], 108 in [7] and 47 with WiDr [8]. In addition, the IC50 in data set [3] was 174 nM; with V79 [4], 39 nM; in the data set on Ovarian cancer cell line [5] it was 59 nM; in the data set on WiDr [10], 141 nM.

In the case of `NC(=O)c1cc(N(CCBr)CCBr)c([N+](=O)[O-])cc1[N+](=O)[O-]`, in data set [1] (read-out: logP), the logP was determined as 2.68. For the same molecule, the Ratio with Ovarian cancer cell line [2] is listed as 211; in the data set with V79 [6], 302; in [7], 1380; in the data set with WiDr [8], 174. Further, the IC50 came to 54000 nM in [3] and 58000 nM with Ovarian cancer cell line [5].

Consider `NC(=O)c1cc(N2CC2)c([N+](=O)[O-])cc1[N+](=O)[O-]` [TRETAZICAR], for which, in [1], the logP is recorded as 1.28. For the same molecule, the Ratio is reported as 317 in the data set with Ovarian cancer cell line [2], 2090 in the data set with V79 [6], 930 in [7] and 51.2 in the data set with WiDr [8]. Moreover, the IC50 in data set [3] came out at 710000 nM; in the data set with Ovarian cancer cell line [5], 174000 nM.

As to `COCCOc1cc([N+](=O)[O-])ccc1COC(=O)Nc1cc2c(c3ccccc13)C(CCl)CN2C(=O)c1cc2cc(OC)c(OC)c(OC)c2[nH]1` (stereo not drawn), the logP in [1] (read-out: logP) worked out at 4.47. Besides, the Ratio in the data set on Ovarian cancer cell line [2] came to 67; in the data set with V79 [6], 17; in data set [7], 78; in the data set on WiDr [8], 45. The IC50 in data set [3] was 33 nM; in the data set with V79 [4], 31 nM; in the data set with Ovarian cancer cell line [5], 106 nM; in the data set with WiDr [10], 110 nM.

As to `COc1cc2cc(C(=O)N3CC(CCl)c4c3cc(NC(=O)OCc3ccc([N+](=O)[O-])cc3OCCCN3CCOCC3)c3ccccc43)[nH]c2c(OC)c1OC` (stereo not drawn), the logP in data set [1] (read-out: logP) amounted to 4.55. In addition, the Ratio was found to be 6.5 in the data set with Ovarian cancer cell line [2], 2.6 with V79 [6], 6 in data set [7] and 9 with WiDr [8]. In addition, the IC50 in data set [3] was determined as 24 nM; in the data set on V79 [4], 20 nM; in the data set on Ovarian cancer cell line [5], 88 nM; with WiDr [10], 98 nM. The same molecule had a logD in data set [9] of 4.06.

Take `COc1cc2cc(C(=O)N3CC(CCl)c4c3cc(NC(=O)OCc3ccc([N+](=O)[O-])cc3)c3ccccc43)[nH]c2c(OC)c1OC` (stereo not drawn): in data set [1] (read-out: logP), the logP turned out to be 4.55. The Ratio was determined as 12 in the data set with Ovarian cancer cell line [2], 10 with V79 [6], 112 in data set [7] and 33 in the data set with WiDr [8]. Besides, the IC50 in [3] came out at 193 nM; with V79 [4], 89 nM; with Ovarian cancer cell line [5], 62 nM; in the data set with WiDr [10], 391 nM.

As to `CN(C)CCOc1ccc2[nH]c(C(=O)N3CC(CCl)c4c3cc(N)c3ccccc43)cc2c1` (stereo not drawn), the logP in data set [1] (read-out: logP) worked out at 2.26. The Ratio in the data set with Ovarian cancer cell line [2] stood at 1.6; in the data set with V79 [6] it was 1.2; in data set [7], 0.6; in the data set on WiDr [8], 1.9. For the same molecule, the IC50 was found to be 1.9 nM in [3], 2.6 nM in the data set on V79 [4], 13 nM in the data set on Ovarian cancer cell line [5] and 6 nM in the data set on WiDr [10]. The molecule also displayed a logD in [9] of 0.53.

With `COc1cc2cc(C(=O)N3CC(CCl)c4c3cc(N)c3ccccc43)[nH]c2c(OC)c1OC` (stereo not drawn), the logP in data set [1] (read-out: logP) stood at 1.87. Moreover, the Ratio in the data set with Ovarian cancer cell line [2] is recorded as 0.6; with V79 [6] it was 0.9; in data set [7], 2; with WiDr [8], 0.9. The IC50 in data set [3] was 0.37 nM; with V79 [4] it was 0.33 nM; in the data set on Ovarian cancer cell line [5] it was 1.1 nM; in the data set on WiDr [10] it was 1.6 nM.

As for `COc1cc2cc(C(=O)N3CC(CCl)c4c3cc(NC(=O)OCc3ccc([N+](=O)[O-])cc3OCCCO)c3ccccc43)[nH]c2c(OC)c1OC` (stereo not drawn), the logP in [1] (read-out: logP) turned out to be 4.57. The Ratio with Ovarian cancer cell line [2] is 58; with V79 [6], 11; in data set [7], 91; in the data set on WiDr [8], 91. Further, the IC50 in data set [3] came to 47 nM; in the data set with V79 [4], 48 nM; with Ovarian cancer cell line [5], 145 nM; in the data set with WiDr [10] it was 191 nM.

`COc1cc2cc(C(=O)N3CC(CCl)c4c3cc(NC(=O)OCc3ccc([N+](=O)[O-])cc3OCCO)c3ccccc43)[nH]c2c(OC)c1OC` (stereo not drawn): the logP in [1] (read-out: logP) was 3.79. Moreover, the Ratio with Ovarian cancer cell line [2] is recorded as 84; in the data set with V79 [6], 11; in data set [7], 104; with WiDr [8], 148. The IC50 in data set [3] amounted to 107 nM; with V79 [4], 63 nM; with Ovarian cancer cell line [5], 224 nM; in the data set on WiDr [10], 295 nM.

In general, logP refers to a log measure of how a compound divides between an organic and an aqueous phase. A word on the IC50: it is the point on the concentration scale where inhibition reaches its midpoint. Lower therefore signals greater potency in that assay. Broadly, the logD is lipophilicity at a set pH, counting ionised and neutral species.
